Converted amounts (≈) assume the structure as drawn.
What was measured:
Format in all cases: functional
Staphylococcus aureus [1] = assay: Inhibition of growth of Staphylococcus aureus (sensitive)
Streptococcus pyogenes = assay: Inhibition of growth of Streptococcus pyogenes
Mus musculus [2] = assay: In vivo protective dose (PD50) in mice against Escherichia coli Vogel when administered subcutaneously; settings: sc, read-out: PD50
Pseudomonas aeruginosa = assay: Inhibition of growth of Pseudomonas aeruginosa
Staphylococcus aureus [3] = assay: Inhibition of growth of Staphylococcus aureus (resistant)
Escherichia coli [4] = assay: Inhibition of growth of Escherichia coli vogel
Streptococcus pneumoniae = assay: Inhibition of growth of Streptococcus pneumonia
Mus musculus [5] = assay: In vivo protective dose (PD50) in mice against Escherichia coli Vogel when administered perorally; settings: po, read-out: PD50
Enterococcus faecalis = assay: Inhibition of growth of Streptococcus faecalis
Klebsiella pneumoniae = assay: Inhibition of growth of Klebsiella pneumonia
Enterobacter cloacae = assay: Inhibition of growth of Entero. cloacae
Providencia rettgeri = assay: Inhibition of growth of Proteus rettgeri
Escherichia coli [6] = assay: Minimum concentration of the drug needed to produce linear DNA at an intensity relative to oxolinic acid(at 10 ug/mL); settings: read-out: I50
Method in brief: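 DNA gyrase from Escherichia coli H560, assayed by a previously published procedure. The end point is the lowest drug concentration giving linear DNA at an intensity matching the oxolinic acid reference at 10 μg/mL.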

Escherichia coli [7] = assay: Inhibition of growth of Escherichia coli H560

Compound: CC1COc2c(N3CCC(CN(C)C)C3)c(F)cc3c(=O)c(C(=O)O)cn1c23 (stereo unspecified)
- MIC (Staphylococcus aureus [1]): 0.05 µg/mL (≈ 0.128 µM)
- MIC (Streptococcus pyogenes): 0.05 µg/mL (≈ 0.128 µM)
- ED50 (Mus musculus [2]): 2.6 mg/kg
- MIC (Pseudomonas aeruginosa): 3.1 µg/mL (≈ 7.96 µM)
- MIC (Staphylococcus aureus [3]): 0.2 µg/mL (≈ 0.514 µM)
- MIC (Escherichia coli [4]): 0.2 µg/mL (≈ 0.514 µM)
- MIC (Streptococcus pneumoniae): 0.05 µg/mL (≈ 0.128 µM)
- ED50 (Mus musculus [5]): 6.2 mg/kg
- MIC (Enterococcus faecalis): 0.4 µg/mL (≈ 1.03 µM)
- MIC (Klebsiella pneumoniae): 0.4 µg/mL (≈ 1.03 µM)
- MIC (Enterobacter cloacae): 0.4 µg/mL (≈ 1.03 µM)
- MIC (Providencia rettgeri): 0.8 µg/mL (≈ 2.05 µM)
- IC50 (Escherichia coli [6]): 3 µg/mL (≈ 7.7 µM)
- MIC (Escherichia coli [7]): 0.2 µg/mL (≈ 0.514 µM)

Compound: CC1COc2c(N3CCN(C)CC3)c(F)cc3c(=O)c(C(=O)O)cn1c23 (stereo unspecified) [OFLOXACIN]
- MIC (Staphylococcus aureus [1]): 0.1 µg/mL (≈ 0.277 µM)
- MIC (Streptococcus pyogenes): 0.8 µg/mL (≈ 2.21 µM)
- ED50 (Mus musculus [2]): 0.8 mg/kg
- MIC (Pseudomonas aeruginosa): 0.4 µg/mL (≈ 1.11 µM)
- MIC (Staphylococcus aureus [3]): 0.4 µg/mL (≈ 1.11 µM)
- MIC (Escherichia coli [4]): 0.1 µg/mL (≈ 0.277 µM)
- MIC (Streptococcus pneumoniae): 0.8 µg/mL (≈ 2.21 µM)
- ED50 (Mus musculus [5]): 2 mg/kg
- MIC (Enterococcus faecalis): 0.8 µg/mL (≈ 2.21 µM)
- MIC (Klebsiella pneumoniae): 0.1 µg/mL (≈ 0.277 µM)
- MIC (Enterobacter cloacae): 0.1 µg/mL (≈ 0.277 µM)
- MIC (Providencia rettgeri): 0.2 µg/mL (≈ 0.553 µM)
- IC50 (Escherichia coli [6]): 2.25 µg/mL (≈ 6.23 µM)
- MIC (Escherichia coli [7]): 0.05 µg/mL (≈ 0.138 µM)

Compound: CCNCC1CCN(c2c(F)cc3c(=O)c(C(=O)O)cn4c3c2OCC42CC2)C1 (stereo unspecified)
- MIC (Staphylococcus aureus [1]): 0.1 µg/mL (≈ 0.249 µM)
- MIC (Streptococcus pyogenes): 0.05 µg/mL (≈ 0.125 µM)
- MIC (Pseudomonas aeruginosa): 6.3 µg/mL (≈ 15.7 µM)
- MIC (Staphylococcus aureus [3]): 1.6 µg/mL (≈ 3.99 µM)
- MIC (Escherichia coli [4]): 0.8 µg/mL (≈ 1.99 µM)
- MIC (Streptococcus pneumoniae): 0.05 µg/mL (≈ 0.125 µM)
- MIC (Enterococcus faecalis): 0.8 µg/mL (≈ 1.99 µM)
- MIC (Klebsiella pneumoniae): 3.1 µg/mL (≈ 7.72 µM)
- MIC (Enterobacter cloacae): 0.8 µg/mL (≈ 1.99 µM)
- MIC (Providencia rettgeri): 3.1 µg/mL (≈ 7.72 µM)
- IC50 (Escherichia coli [6]): 5.5 µg/mL (≈ 13.7 µM)
- MIC (Escherichia coli [7]): 1.6 µg/mL (≈ 3.99 µM)

Compound: O=C(O)c1cn2c3c(c(N4CCNCC4)c(F)cc3c1=O)OCC21CC1
- MIC (Staphylococcus aureus [1]): 1.6 µg/mL (≈ 4.45 µM)
- MIC (Streptococcus pyogenes): 12.5 µg/mL (≈ 34.8 µM)
- MIC (Pseudomonas aeruginosa): 0.8 µg/mL (≈ 2.23 µM)
- MIC (Staphylococcus aureus [3]): 6.3 µg/mL (≈ 17.5 µM)
- MIC (Escherichia coli [4]): 0.8 µg/mL (≈ 2.23 µM)
- MIC (Streptococcus pneumoniae): 12.5 µg/mL (≈ 34.8 µM)
- MIC (Enterococcus faecalis): 6.3 µg/mL (≈ 17.5 µM)
- MIC (Klebsiella pneumoniae): 0.8 µg/mL (≈ 2.23 µM)
- MIC (Enterobacter cloacae): 0.4 µg/mL (≈ 1.11 µM)
- MIC (Providencia rettgeri): 1.6 µg/mL (≈ 4.45 µM)
- IC50 (Escherichia coli [6]): 11.2 µg/mL (≈ 31.3 µM)
- MIC (Escherichia coli [7]): 0.4 µg/mL (≈ 1.11 µM)

Compound: CC1COc2c(N3CCNCC3)c(F)cc3c(=O)c(C(=O)O)cn1c23 (stereo unspecified) [DESMETHYL-OFLOXACIN]
- MIC (Staphylococcus aureus [1]): 0.4 µg/mL (≈ 1.15 µM)
- MIC (Streptococcus pyogenes): 0.4 µg/mL (≈ 1.15 µM)
- MIC (Pseudomonas aeruginosa): 1.6 µg/mL (≈ 4.61 µM)
- MIC (Staphylococcus aureus [3]): 3.1 µg/mL (≈ 8.92 µM)
- MIC (Escherichia coli [4]): 0.2 µg/mL (≈ 0.576 µM)
- MIC (Streptococcus pneumoniae): 3.1 µg/mL (≈ 8.92 µM)
- MIC (Enterococcus faecalis): 6.3 µg/mL (≈ 18.1 µM)
- MIC (Klebsiella pneumoniae): 0.2 µg/mL (≈ 0.576 µM)
- MIC (Enterobacter cloacae): 0.1 µg/mL (≈ 0.288 µM)
- MIC (Providencia rettgeri): 0.4 µg/mL (≈ 1.15 µM)
- IC50 (Escherichia coli [6]): 3 µg/mL (≈ 8.64 µM)
- MIC (Escherichia coli [7]): 0.1 µg/mL (≈ 0.288 µM)

Compound: CCNCC1CCN(c2c(F)cc3c(=O)c(C(=O)O)cn4c3c2OCC4C)C1 (stereo unspecified)
- MIC (Staphylococcus aureus [1]): 0.006 µg/mL (≈ 0.0154 µM)
- MIC (Streptococcus pyogenes): 0.006 µg/mL (≈ 0.0154 µM)
- ED50 (Mus musculus [2]): 11 mg/kg
- MIC (Pseudomonas aeruginosa): 0.8 µg/mL (≈ 2.05 µM)
- MIC (Staphylococcus aureus [3]): 0.2 µg/mL (≈ 0.514 µM)
- MIC (Escherichia coli [4]): 0.1 µg/mL (≈ 0.257 µM)
- MIC (Streptococcus pneumoniae): 0.025 µg/mL (≈ 0.0642 µM)
- ED50 (Mus musculus [5]): > 100 mg/kg
- MIC (Enterococcus faecalis): 0.05 µg/mL (≈ 0.128 µM)
- MIC (Klebsiella pneumoniae): 0.4 µg/mL (≈ 1.03 µM)
- MIC (Enterobacter cloacae): 0.2 µg/mL (≈ 0.514 µM)
- MIC (Providencia rettgeri): 0.4 µg/mL (≈ 1.03 µM)
- MIC (Escherichia coli [7]): 0.05 µg/mL (≈ 0.128 µM)

Compound: CN(C)CC1CCN(c2c(F)cc3c(=O)c(C(=O)O)cn4c3c2OCC42CC2)C1 (stereo unspecified)
- MIC (Staphylococcus aureus [1]): 0.2 µg/mL (≈ 0.498 µM)
- MIC (Streptococcus pyogenes): 0.4 µg/mL (≈ 0.996 µM)
- ED50 (Mus musculus [2]): 6.3 mg/kg
- MIC (Pseudomonas aeruginosa): 6.3 µg/mL (≈ 15.7 µM)
- MIC (Staphylococcus aureus [3]): 0.8 µg/mL (≈ 1.99 µM)
- MIC (Escherichia coli [4]): 0.4 µg/mL (≈ 0.996 µM)
- MIC (Streptococcus pneumoniae): 0.4 µg/mL (≈ 0.996 µM)
- ED50 (Mus musculus [5]): 16 mg/kg
- MIC (Enterococcus faecalis): 0.8 µg/mL (≈ 1.99 µM)
- MIC (Klebsiella pneumoniae): 0.8 µg/mL (≈ 1.99 µM)
- MIC (Enterobacter cloacae): 0.8 µg/mL (≈ 1.99 µM)
- MIC (Providencia rettgeri): 3.1 µg/mL (≈ 7.72 µM)
- IC50 (Escherichia coli [6]): 11.2 µg/mL (≈ 28 µM)
- MIC (Escherichia coli [7]): 0.8 µg/mL (≈ 1.99 µM)

Source: ChEMBL document CHEMBL1124306, “New "ofloxacin" type antibacterial agents. Incorporation of the spiro cyclopropyl group at N-1” (J Med Chem, 1988)
